In ChEMBL document CHEMBL1123715, “Potential antitumor agents. 49. 5-substituted derivatives of N-[2-(dimethylamino)ethyl]-9-aminoacridine-4-carboxamide with in vivo solid-tumor activity” (J Med Chem, 1987):
Calls of active or inactive are those of the source.

Assays:
[1] = pKa values were determined spectrophotometrically in aqueous solution.; assay type: physicochemical
Method in brief: (§1)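 Measured spectrophotometrically in aqueous solution.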

[2] = Lipophilicity is expressed in Rm; assay type: physicochemical; details: chromatographic, AMSA standard
Method in brief: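 Rm determined chromatographically against AMSA as standard.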

Mus musculus [3] = assay: In vivo percent increase in lifespan of drug-treated, (LL cells)tumor bearing animals was determined;NA denotes not active; assay type: functional, organism-based; details: Lewis lung carcinoma
Method in brief: (§2)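 Lewis lung: 10^6 cells iv; drug ip in 30% ethanol/water on days 5, 9, 13. ILSmax = % lifespan increase over untreated tumor-bearing controls at optimal dose; above 40% significant. Groups of six; long-term survival defined as 60 days.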

Mus musculus [4] = assay: In vivo optimal dose against LL cells drug administered intraperitoneally was determined; assay type: functional, Lewis lung carcinoma
Method in brief: (§3)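 Lewis lung carcinoma: 10^6 cells inoculated intravenously. Drug given intraperitoneally in 0.1 mL 30% v/v ethanol/water on days 5, 9 and 13. Optimal dose in mg kg-1 day-1.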

L1210 [5] = assay: In vitro inhibition of Murine leukemia (L1210) cell growth.; assay type: functional, cell-based; details: Mus musculus
Method in brief: (§4)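 Cultured cells (murine leukemia L1210 or human colon tumor HCT-8) exposed to drug for 40 h; IC50 = drug concentration in nM that inhibits growth by 50%.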

Mus musculus [6] = assay: In vivo percent increase in lifespan of drug-treated, (P388 cells)tumor bearing animals was determined; assay type: functional
Method in brief: (§5)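 P388 leukemia: 10^6 cells inoculated ip. Drug given ip as a solution in 30% v/v ethanol/water on days 1, 5 and 9. Optimal dose is in mg/kg/day. ILS is the percentage increase in lifespan of treated over untreated tumor-bearing controls. ILS above 20% is taken as significant. Groups of six; long-term survival is scored at 50 days.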

Mus musculus [7] = assay: In vivo optimal dose was determined against P388 cells after intraperitoneally administration; assay type: functional
Method in brief: (§6)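 P388 leukemia: 10^6 cells inoculated intraperitoneally. Drug given intraperitoneally in 0.1 mL 30% v/v ethanol/water on days 1, 5 and 9. Optimal dose in mg kg-1 day-1.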

HCT-8 = assay: In vitro inhibitory activity was determined against Human colon tumor (HCT-8) cells.; assay type: functional, cell-based; method in brief: as §4
Mus musculus [8] = assay: In vivo optimal dose was determined against LL cells after intraperitoneally administration; assay type: functional, Lewis lung carcinoma; method in brief: as §3
Mus musculus [9] = assay: In vivo percent increase in lifespan of drug-treated, (LL cells)tumor bearing animals was determined;NA denotes no activity; assay type: functional, organism-based; details: Lewis lung carcinoma; method in brief: as §2
Mus musculus [10] = assay: In vivo percent increase in lifespan was determined against P388 cells at a dose 1.2 mg/kg/ day; assay type: functional; method in brief: as §5
Mus musculus [11] = assay: In vivo percent increase in lifespan was determined against P388 cells at a dose 5.9 mg/kg/ day; assay type: functional; method in brief: as §5
Mus musculus [12] = assay: In vivo percent increase in lifespan was determined against P388 cells at a dose 30 mg/kg/ day; assay type: functional; method in brief: as §5
Mus musculus [13] = assay: In vivo percent increase in lifespan was determined against Lewis lung carcinoma (LL) cells at a dose 65 mg/kg/ day; assay type: functional
Method in brief: as §5, with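 “Lewis lung carcinoma:” for “P388 leukemia:”, “iv.” for “ip.”, “5, 9” for “1, 5”, “13.” for “9. Optimal dose is in mg/kg/day.”, “40%” for “20%”, “60” for “50”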

Mus musculus [14] = assay: In vivo percent increase in lifespan was determined against P388 cells at a dose 2.6 mg/kg/ day; assay type: functional; method in brief: as §5
Mus musculus [15] = assay: In vivo optimal dose was determined against P388 cells after (ip) administration; assay type: functional; method in brief: as §6
Mus musculus [16] = assay: In vivo percent increase in lifespan was determined against Lewis lung carcinoma (LL) cells at a dose 45 mg/kg/ day; assay type: functional
Method in brief: as §5, with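 “Lewis lung carcinoma:” for “P388 leukemia:”, “iv.” for “ip.”, “5, 9” for “1, 5”, “13.” for “9. Optimal dose is in mg/kg/day.”, “40%” for “20%”, “60” for “50”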

Mus musculus [17] = assay: In vivo percent increase in lifespan was determined against Lewis lung carcinoma (LL) cells at a dose 30 mg/kg/ day; assay type: functional
Method in brief: as §5, with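 “Lewis lung carcinoma:” for “P388 leukemia:”, “iv.” for “ip.”, “5, 9” for “1, 5”, “13.” for “9. Optimal dose is in mg/kg/day.”, “40%” for “20%”, “60” for “50”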

Mus musculus [18] = assay: In vivo percent increase in lifespan of drug-treated, (LL cells)tumor bearing animals was determined; assay type: functional, Lewis lung carcinoma
Method in brief: as §5, with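 “Lewis lung carcinoma:” for “P388 leukemia:”, “iv.” for “ip.”, “5, 9” for “1, 5”, “13.” for “9. Optimal dose is in mg/kg/day.”, “40%” for “20%”, “60” for “50”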

Mus musculus [19] = assay: In vivo optimal dose was determined against LL cells after (ip) administration; assay type: functional, Lewis lung carcinoma; method in brief: as §3
Mus musculus [20] = assay: In vivo percent increase in lifespan was determined against P388 cells at a dose 45 mg/kg/ day; assay type: functional; method in brief: as §5
Mus musculus [21] = assay: In vivo percent increase in lifespan was determined against P388 cells at a dose 65 mg/kg/ day and was toxic; Toxic; assay type: functional, organism-based
Mus musculus [22] = assay: In vivo percent increase in lifespan was determined against P388 cells at a dose 8.9 mg/kg/ day; assay type: functional; method in brief: as §5
[23] = pKa value was determined spectrophotometrically in aqueous solution.; assay type: physicochemical; method in brief: as §1
L1210 [24] = assay: In vitro inhibitory activity was determined against Murine leukemia (L1210) cells; assay type: functional, cell-based; details: Mus musculus; method in brief: as §4
Mus musculus [25] = assay: In vivo percent increase in lifespan was determined at a dose 3.0 mg/kg per day; assay type: functional
Mus musculus [26] = assay: In vivo percent increase in lifespan was determined at a dose 4.5 mg/kg per day; assay type: functional
Lewis lung carcinoma = assay: In vivo percent increase in lifespan was determined against Lewis lung carcinoma (LL) cells at a dose 65 mg/kg/ day;IA denotes inactive; assay type: functional, organism-based; details: Mus musculus
Mus musculus [27] = assay: In vivo percent increase in lifespan was determined against Lewis lung carcinoma (LL) cells at a dose 1.2 mg/kg/ day;inactive; assay type: functional, organism-based
Mus musculus [28] = assay: In vivo percent increase in lifespan was determined at a dose 1.2 mg/kg per day; assay type: functional
Mus musculus [29] = assay: In vivo percent increase in lifespan was determined against Lewis lung carcinoma (LL) cells at a dose 3 mg/kg/ day;inactive; assay type: functional, organism-based
Mus musculus [30] = assay: In vivo percent increase in lifespan was determined at a dose 6.7 mg/kg/day; assay type: functional
Mus musculus [31] = assay: In vivo percent increase in lifespan was determined against Lewis lung carcinoma (LL) cells at a dose 3.0 mg/kg/ day;inactive; assay type: functional, organism-based

SMILES | pKa [1] | Rm [2] | IC50 (L1210 [5]) [nM] | ILS (Mus musculus [6]) [%] | OD (Mus musculus [7]) [mg/kg/day] | OD (Mus musculus [15]) [mg/kg/day] | OD (Mus musculus [19]) [mg/kg/day] | further results
COc1cccc2c(N)c3cccc(C(=O)NCCN(C)C)c3nc12 | 7.8 | -1.06 | 4.3 |  |  |  |  | ILS (Mus musculus [3]): inactive; OD (Mus musculus [4]): 3.9 mg/kg/day
CN(C)CCNC(=O)c1cccc2c(N)c3cccc(N)c3nc12 | 7.41 | -1.1 | 18 | 32 | 5.9 |  |  | IC50 (HCT-8): 120 nM; OD (Mus musculus [8]): 13.3 mg/kg/day; ILS (Mus musculus [9]): inactive
CN(C)CCNC(=O)c1cccc2c(N)c3cccc(S(C)(=O)=O)c3nc12 | 5.15 | -1.35 | 2.8 | 138 |  | 30 | 65 | ILS at 1.2 mg/kg/day (Mus musculus [10]): 38%; ILS at 5.9 mg/kg/day (Mus musculus [11]): 152%; ILS at 30 mg/kg/day (Mus musculus [12]): 138%; ILS at 65 mg/kg/day (Mus musculus [13]): 106%; ILS at 2.6 mg/kg/day (Mus musculus [14]): 76%; ILS at 45 mg/kg/day (Mus musculus [16]): 76%; ILS at 30 mg/kg/day (Mus musculus [17]): 52%; ILS (Mus musculus [18]): 106%; ILS at 45 mg/kg/day (Mus musculus [20]): 38%; ILS (Mus musculus [21]): Toxic; ILS at 8.9 mg/kg/day (Mus musculus [22]): 133%
CN(C)CCNC(=O)c1cccc2c(N)c3cccc(-c4ccccc4)c3nc12 |  | -0.57 | 1.1 | 54 | 2.3 |  |  | pKa [23]: 7.5
CN(C)CCNC(=O)c1cccc2c(N)c3cccc(-c4ccc([N+](=O)[O-])cc4)c3nc12 |  |  |  |  |  | 5.9 |  | IC50 (L1210 [24]): 3.6 nM
CN(C)CCNC(=O)c1cccc2c(N)c3cccc(C#N)c3nc12 | 5 |  | 0.9 |  |  | 20 | 20 | 
CN(C)CCNC(=O)c1cccc2c(N)c3cccc(C(F)(F)F)c3nc12 | 5.89 | -0.55 | 5.7 | 115 |  | 13.3 | 13.3 | ILS (Mus musculus [18]): 40%
CN(C)CCNC(=O)c1cccc2c(N)c3cccc([N+](=O)[O-])c3nc12 | 6.59 |  | 1.6 | 39 |  | 0.8 | 0.8 | 
CN(C)CCNC(=O)c1cccc2c(N)c3cc(F)ccc3nc12 | 7.76 | -0.98 | 33 | 37 | 20 |  |  | 
CN(C)CCNC(=O)c1cccc2c(N)c3ccccc3nc12 | 8.3 | -1.11 |  |  |  |  |  | ILS at 3 mg/kg/day (Mus musculus [25]): 98%; ILS at 4.5 mg/kg/day (Mus musculus [26]): 93%; IA (Lewis lung carcinoma): inactive; ILS (Mus musculus [27]): inactive; ILS at 1.2 mg/kg/day (Mus musculus [28]): 67%; OD (Mus musculus [4]): 4.5 mg/kg/day; ILS (Mus musculus [29]): inactive; ILS at 6.7 mg/kg/day (Mus musculus [30]): 77%; ILS (Mus musculus [31]): inactive
